Measured values gathered from unrelated publications.
Nuclear receptor subfamily 4 group A member 2: Nuclear receptor subfamily 4 group A member 2 (Homo sapiens, UniProt P43354)
P2RY14: P2Y purinoceptor 14 (P2RY14, Homo sapiens, UniProt Q15391)
ADRA1B: Alpha-1B adrenergic receptor (ADRA1B, Homo sapiens, UniProt P35368)

Structure (SMILES) | target | assay | measurement | result
COc1cccc2c(Nc3ccc4[nH]c(C(=O)N/N=C/c5ccc(SC)cc5)cc4c3)cc(C)nc12 | Nuclear receptor subfamily 4 group A member 2 | binding, ITC | Kd | 2.8 µM
Cn1nccc1-c1ccc(-c2cc(C(=O)O)cc3cc(-c4ccc(C(F)(F)F)cc4)ccc23)cc1 | P2RY14 | ligand displacement in cells, flow cytometry | Ki | 0.0284 µM
Cc1cc(Oc2ncccc2CN2CCN(c3ccccc3C#N)CC2)ccc1-c1c(C)c(=O)[nH]c(=O)n1C | ADRA1B | ligand displacement, radioligand | Ki | 0.464 µM
O=C(O)c1cc(-c2ccc(-c3ccncc3)cc2)c2ccc(-c3ccc(C(F)(F)F)cc3)cc2c1 | P2RY14 | ligand displacement in cells, flow cytometry | Ki | 0.0237 µM
Cc1cc(Oc2ncccc2CN2CCN(C(c3ccccc3)c3ccccc3)CC2)ccc1-c1c(C)c(=O)[nH]c(=O)n1C | ADRA1B | ligand displacement, radioligand | Ki | 0.721 µM
CCC(=O)NS(=O)(=O)c1ccc(-c2c(-c3ccccc3)noc2C)cc1 | Nuclear receptor subfamily 4 group A member 2 | binding, ITC | Kd | 1.6 µM
Nc1ncnc2c1ncn2[C@@H]1O[C@H](COP(=O)(O)OP(=O)(O)OP(=O)(O)O)[C@@H](O)[C@H]1O | P2X purinoceptor 7 (P2RX7, Homo sapiens, UniProt Q99572) | binding, SPR | Kd | 224 µM
Cc1cc(Oc2ncccc2CN2CCN(c3cccc(C)c3C)CC2)ccc1-c1c(C)c(=O)[nH]c(=O)n1C | ADRA1B | ligand displacement, radioligand | Ki | 4.42 µM
CCN(CC)CCCC(C)Nc1ccnc2cc(Cl)ccc12 (stereo not drawn) | Nuclear receptor subfamily 4 group A member 2 | binding, ITC | Kd | 6.8 µM
Cc1cc(Oc2ncccc2CN2CCN(CCc3ccccc3)CC2)ccc1-c1c(C)c(=O)[nH]c(=O)n1C | ADRA1B | ligand displacement, radioligand | Ki | 1.66 µM
CCC1c2ccsc2CCN1Cc1nc2ccc(Cl)cc2n1CCO (stereo not drawn) | DDB1- and CUL4-associated factor 1 (DCAF1, Homo sapiens, UniProt Q9Y4B6) | binding, SPR | Kd | 20 µM
O=C(O)c1cc(-c2ccc(-n3ccnn3)cc2)c2ccc(-c3ccc(C(F)(F)F)cc3)cc2c1 | P2RY14 | ligand displacement in cells, flow cytometry | Ki | 0.0142 µM
COc1ccccc1N1CCN(Cc2cccnc2Oc2ccc(-c3c(C)c(=O)[nH]c(=O)n3C)c(C)c2)CC1 | ADRA1B | ligand displacement, radioligand | Ki | 1.39 µM
O=C(O)c1cc(-c2ccc(-c3ccc(Cl)s3)cc2)c2ccc(-c3ccc(C(F)(F)F)cc3)cc2c1 | P2RY14 | ligand displacement in cells, flow cytometry | Ki | 1.19 µM
CN1C(C(=O)Nc2ccccn2)=C(O)c2sc(Cl)cc2S1(=O)=O | Nuclear receptor subfamily 4 group A member 2 | binding, ITC | Kd | 1.4 µM
